Measurements reported in article PMC8322834 (Biochemistry, 2020).
≈ marks a conversion by molar mass, not a printed value. Entries after “also recorded” stand apart in the source; their conditions may differ. Non-standard residues stand in square brackets, D forms with d. Residues, ends and D or L forms follow the SMILES beside them. *: point of attachment. X1 = N=c1ccc2c(-c3ccc(C(=O)NCCCCCN4C(=O)CC(*)C4=O)cc3C(=O)O)c3ccc(N)c(S(=O)(=O)O)c3oc-2c1S(=O)(=O)O

Columns and labels:
[1] = system: wild-type E. coli (ATCC 25922) cells; type: cell-based; settings: ATCC 25922, 18 h
ADP-DnaK [2] = biological target: T1, ADP-DnaK (Escherichia coli, UniProt P0A6Y8); experiment: steady-state fluorescence anisotropy, direct binding to ADP-DnaK; design: species or system E. coli; settings: Q taken to be 1.0, Figure S3
DnaK/DnaJ/GrpE (K/J/E) = settings: simple buffer conditions, 400 μM KLR-70, 30 °C, 1 hr
GroEL/ES = settings: c.f. mix, purified GroEL (0.5 μM) / GroES (1.0 μM), 30 °C, 1 hr, Figure S5
[3] = far-UV circular dichroism; type: physicochemical; settings: 1.3 mM HEPES (pH 7.0), room temperature
Outline: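 Test peptide at 20 μM in 1.3 mM HEPES pH 7.0, room temperature. Far-UV spectra recorded from 190 to 260 nm in 1 nm steps at 20 s/step. Each spectrum is the average of n = 2 independent experiments. Secondary structure was deconvoluted with CONTINLL.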

ADP-DnaK [4] = biological target: T1, ADP-DnaK; experiment: steady-state fluorescence anisotropy, competitive binding to ADP-DnaK; design: species or system E. coli
DnaK (ADP-state) = DnaK (ADP-state) (Escherichia coli, UniProt P0A6Y8); experiment: native gel electrophoresis; type: binding, E. coli
Outline: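 DnaK (5 μM) was incubated with test peptide (0–50 μM, independent samples) for 1 hr at 21.5 ± 0.5 °C. Native gels used 32 mM Tris-acetate pH 7.5 running buffer at 200 V for 5 hrs, water-cooled. DnaK band intensity profiles were fit to a sum of two Gaussians to build binding isotherms. KD1 is the mean of n = 3 independent experiments ± standard error.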

[5] = system: nascent apoMb biosynthesis (cell-free transcription-translation); experiment: cell-free expression of apoMb; type: biochemical, E. coli; settings: 37 °C, 20 min

T1 sequence (P0A6Y8 whole entry): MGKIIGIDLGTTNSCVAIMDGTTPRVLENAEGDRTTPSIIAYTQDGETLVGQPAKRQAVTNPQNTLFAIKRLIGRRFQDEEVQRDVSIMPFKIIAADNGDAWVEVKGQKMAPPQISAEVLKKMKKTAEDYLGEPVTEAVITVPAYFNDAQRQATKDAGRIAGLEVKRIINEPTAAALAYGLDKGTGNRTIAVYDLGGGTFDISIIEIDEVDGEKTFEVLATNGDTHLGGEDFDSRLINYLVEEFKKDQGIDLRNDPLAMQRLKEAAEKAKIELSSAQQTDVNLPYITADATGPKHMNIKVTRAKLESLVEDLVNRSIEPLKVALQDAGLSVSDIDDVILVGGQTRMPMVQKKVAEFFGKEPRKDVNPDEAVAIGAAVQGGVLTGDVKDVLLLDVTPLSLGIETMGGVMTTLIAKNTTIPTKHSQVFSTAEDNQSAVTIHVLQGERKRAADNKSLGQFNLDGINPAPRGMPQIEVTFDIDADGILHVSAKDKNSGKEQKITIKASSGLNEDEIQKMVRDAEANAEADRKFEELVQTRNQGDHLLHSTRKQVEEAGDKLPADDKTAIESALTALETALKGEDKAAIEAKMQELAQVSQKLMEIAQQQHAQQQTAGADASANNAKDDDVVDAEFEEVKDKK
Chain of DnaK (ADP-state) (P0A6Y8 whole entry): as above

Structure (SMILES)	MIC [1] [µg/mL]	change in total fluorescence intensity in presence of ADP-DnaK (ADP-DnaK [2])	inhibition of K/J/E-mediated luciferase refolding (DnaK/DnaJ/GrpE (K/J/E))	effect on GroEL/ES-mediated luciferase refolding (GroEL/ES)	secondary structure in solution [3]	Kd (ADP-DnaK [4]) [nM]	Kd (DnaK (ADP-state)) [nM]	effect on nascent apoMb expression ([5]; 150 μM peptide, Δtig S30 extract, pH 7.0, n = 3)	effect on nascent apoMb synthesis ([5]; 60 – 150 μM KLR-70, Δtig S30 extract, pH 7.0, n = 3)	effect on nascent apoMb synthesis ([5]; 200 – 400 μM KLR-70, Δtig S30 extract, pH 7.0, n = 3)	highest KLR-70 concentration not disrupting cell-free protein expression ([5]; Δtig E. coli cell-free system)
CC[C@H](C)[C@H](NC(=O)[C@@H](CCCNC(=N)N)NC(=O)[C@H](CCCNC(=N)N)NC(=O)[C@@H]1CCCN1C(=O)[C@@H]1CCCN1C(=O)[C@H](CCCNC(=N)N)NC(=O)[C@@H]1CCCN1C(=O)[C@H](CCCNC(=N)N)NC(=O)[C@@H]1CCCN1C(=O)[C@H](CC(C)C)NC(=O)[C@H](Cc1ccc(O)cc1)NC(=O)[C@@H]1CCCN1C(=O)[C@@H]1CCCN1C(=O)[C@H](CCCCN)NC(=O)[C@H](CC(=O)O)NC(=O)[C@@H](N)C(C)C)C(=O)N[C@@H](Cc1ccc(O)cc1)C(=O)N[C@@H](CC(N)=O)C(=O)N[C@H](CCCNC(=N)N)C(N)=O [Onc112, reference compound] (H-VDKPPYLPRPRPPR[dR]IYN[dR]-NH2)	5 (≈ 2.09 µM)	–	–	–	–	–	–	–	–	–	–
CC(C)C[C@H](NC(=O)[C@H](CCCCN)NC(=O)[C@H](CCCCN)NC(=O)CNC(=O)[C@H](CCCNC(=N)N)NC(=O)[C@@H](N)CCCNC(=N)N)C(=O)N[C@@H](CC(C)C)C(=O)N[C@@H](CC(C)C)C(=O)N[C@@H](CC(C)C)C(=O)N[C@@H](CC(C)C)C(=O)N[C@@H](CCCCN)C(=O)N[C@@H](CCCCN)C(=O)N[C@@H](CCCCN)C(=O)NCC(=O)N[C@@H](CSC1CC(=O)N(CCCCCNC(=O)c2ccc(-c3c4ccc(=N)c(S(=O)(=O)O)c-4oc4c(S(=O)(=O)O)c(N)ccc34)c(C(=O)O)c2)C1=O)C(=O)O (stereo partly drawn) [KLR-70-C-AF488] (H-RRGKKLLLLLKKKGC(X1)-OH; N-terminus and C-terminus assumed)	–	no statistically significant changes in total fluorescence intensity	–	–	–	–	–	–	–	–	–
CC(C)C[C@H](NC(=O)[C@H](CCCCN)NC(=O)[C@H](CCCCN)NC(=O)CNC(=O)[C@H](CCCNC(=N)N)NC(=O)[C@@H](N)CCCNC(=N)N)C(=O)N[C@@H](CC(C)C)C(=O)N[C@@H](CC(C)C)C(=O)N[C@@H](CC(C)C)C(=O)N[C@@H](CC(C)C)C(=O)N[C@@H](CCCCN)C(=O)N[C@@H](CCCCN)C(=O)N[C@@H](CCCCN)C(=O)NCC(=O)O [KLR-70] (H-RRGKKLLLLLKKKG-OH)	41 to 83	–	fully inhibits K/J/E-mediated luciferase refolding	only weakly reduces the GroEL/ES-mediated refolding of luciferase	mostly unordered; also recorded: predominantly unstructured in solution	890 ± 390	158 ± 73	does not have any influence on apoMb production	nascent protein synthesis is not disrupted	Partial inhibition of protein expression	up to 150 μM
